Source: PubChem (several laboratories)
Runt-SMMHC FRET: inhibitors of RUNX1 Runt–CBFb-SMMHC binding, primary screen, biochemical, FRET, Cerulean-Runt, Venus-CBFb-SMMHC, uHTS. inhibition, % at 20 µM. Runt-related transcription factor 1 (Homo sapiens) + Core-binding factor subunit beta …. 220,000 tested, 0.74% active. Cerulean-Runt/Venus-CBFb-SMMHC FRET ratio 530/480, 1 h;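 active = mean inhibition across duplicate retests at 20 µM reaching about 50%, limit read from the data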;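 also: 0% = DMSO wells and 100% = wells with excess untagged CBFb-SMMHC; inhibitors lower the FRET ratio by blocking Runt binding to CBFb-SMMHC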
Target sequence (Q01196 whole entry, looked up): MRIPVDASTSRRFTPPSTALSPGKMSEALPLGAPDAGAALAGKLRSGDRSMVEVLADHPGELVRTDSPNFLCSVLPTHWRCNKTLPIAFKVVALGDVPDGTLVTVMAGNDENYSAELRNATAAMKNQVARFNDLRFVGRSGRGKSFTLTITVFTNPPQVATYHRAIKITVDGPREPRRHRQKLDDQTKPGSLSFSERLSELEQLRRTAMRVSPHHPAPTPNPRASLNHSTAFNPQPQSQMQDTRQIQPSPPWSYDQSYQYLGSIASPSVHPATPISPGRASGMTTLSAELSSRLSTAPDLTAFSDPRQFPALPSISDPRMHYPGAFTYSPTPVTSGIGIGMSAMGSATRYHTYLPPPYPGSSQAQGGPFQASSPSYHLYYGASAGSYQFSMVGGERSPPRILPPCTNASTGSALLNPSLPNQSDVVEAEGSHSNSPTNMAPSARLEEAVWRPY
Target sequence (Q13951 whole entry, looked up): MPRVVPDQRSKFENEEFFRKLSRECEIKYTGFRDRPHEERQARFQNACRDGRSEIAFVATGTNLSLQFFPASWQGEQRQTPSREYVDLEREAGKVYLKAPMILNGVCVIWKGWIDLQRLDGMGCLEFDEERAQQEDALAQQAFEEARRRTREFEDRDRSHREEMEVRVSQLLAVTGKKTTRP
RanGTP-Imp inh: inhibitors of RanGTP-importin-beta interaction, primary screen, biochemical, FRET, CFP-Ran, YFP-importin-beta, homogeneous. 300,000 tested, 1.1% active. Ran GTPase (GTP-bound) - importin-beta complex. cell-free CFP-Ran/YFP-importin-beta FRET ratio. inhibition, % (concentration not given with the values);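 active = more than half of the replicate wells show a fall in the fluorescence ratio signal beyond about 16%, limit read from the data, passing the limit was not always enough; inconclusive = exactly half of the replicate wells pass the set limit; inactive = fewer than half of replicates pass the limit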;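 also: 0% = DMSO wells and 100% = Ran loaded with GDP instead of GTP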
IMP-1 inh-1: IMP-1 metallo-beta-lactamase inhibitors, primary screen, biochemical, epi-absorbance readout, Pseudomonas aeruginosa enzyme | metallo-beta-lactamase IMP-1 (Pseudomonas aeruginosa) | purified IMP-1, nitrocefin hydrolysis, epi-absorbance fluorescence | inhibition, % at 5.6 µM | 290,000 tested, 0.45% active | AID 1556, 2009;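 active = inhibition above the mean plus 3 SD of all compounds in the same screening run, cut at about 4.5% in these data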;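 also: 0% = IMP-1 with DMSO and 100% = DMSO wells lacking enzyme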
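System: Purified recombinant IMP-1 metallo-beta-lactamase enzyme | Measured by: Fluorescence quenching readout, ex 480/em 530 nm | Replication: Singlicate | Incubation: 15 min preincubation plus 25 min reaction at 25 °C | Evaluation: Percent inhibition from optical density relative to buffer-blank wells | Benchmarks: DMSO with and without IMP-1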
VIM-2 inhibitor: VIM-2 metallo-beta-lactamase inhibitors, primary screen, biochemical, epi-absorbance readout, Pseudomonas aeruginosa enzyme; purified VIM-2, nitrocefin hydrolysis, epi-absorbance fluorescence; 290,000 tested, 0.89% active; inhibition, % at 5.6 µM;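 active = inhibition above the mean of all tested compounds plus 3 SD, cutoff set per screening run, cut at about 7.5% in these data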;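 also: red hydrolysis product quenches plate fluorescence so inhibitors raise well fluorescence; 0% = enzyme with DMSO and 100% = DMSO without enzyme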
Runt-CBFb FRET: inhibitors of RUNX1 Runt–CBFb binding, primary screen, biochemical, FRET, Cerulean-Runt, Venus-CBFb, uHTS. Runt-related transcription factor 1 (Homo sapiens) + Core-binding factor subunit beta …. Cerulean-Runt/Venus-CBFb FRET ratio 530/480, 1 h. inhibition, % at 20 µM. 220,000 tested, 0.46% active. AID 1496, 2009;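 active = inhibition over about 50% at 20 µM in the single-dose screen, limit read from the data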;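 also: 0% = DMSO wells and 100% = excess unlabeled CBFb competitor control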
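Measured by: fluorescence energy transfer, 422 nm excitation, 530/480 nm emission; test system: Cerulean-tagged RUNX1 Runt domain (FRET donor) fusion protein; buffer or medium: Tris pH 7.5 buffer with BSA; compound: one dose, 20 µM compound, 1% DMSO; times: two 1 h room-temperature incubations shielded from light; benchmarks: unlabeled CBFb 5 µM, positive control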
IMP-1 inh-2: IMP-1 metallo-beta-lactamase inhibitors, confirmation, selectivity assay for selective VIM-2 inhibitor project, biochemical, epi-absorbance readout, triplicate; shares compounds with VIM-2 inhibitor; purified IMP-1, nitrocefin hydrolysis, epi-absorbance fluorescence; inhibition, % at 5.6 µM; 1,300 tested, under 10 active; AID 1856, 2009; call rule not given here;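 also: 0% = enzyme with vehicle and 100% = vehicle without enzyme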
VIM-2 FRET inh: VIM-2 inhibitors in FRET format, confirmation, artefact control for selective VIM-2 inhibitor project, biochemical, epi-absorbance artifact exclusion. shares compounds with VIM-2 inhibitor. purified VIM-2, CCF2 FRET substrate hydrolysis. inhibition, % at 5.6 µM. 1,300 tested, 23% active. AID 1857, 2009;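 active = inhibition above the mean of all tested compounds plus 3 SD, cut at about 19% in these data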;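 also: 0% = VIM-2 plus DMSO and 100% = no enzyme wells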
TEM-1 inh: TEM-1 serine beta-lactamase inhibitors, counter-screen for VIM-2 inhibitor project, biochemical, epi-absorbance, HTS; shares compounds with VIM-2 inhibitor; Purified TEM-1, nitrocefin hydrolysis, epi-absorbance fluorescence; inhibition, % at 5.6 µM; 1,300 tested, 3% active; AID 1866, 2009;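 active = inhibition above that campaign's mean inhibition plus 3 SD, cut at about 0.46% in these data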;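 also: 0% = TEM-1 with DMSO and 100% = TEM-1 with 100 µM potassium clavulanate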
VIM-2 inh conf: VIM-2 metallo-beta-lactamase inhibitors, confirmation, biochemical, epi-absorbance, hits shared with IMP-1 screen | 1,300 tested, 96% active | inhibition, % at 5.6 µM | AID 2187, 2009 | purified VIM-2, nitrocefin hydrolysis | shares compounds with VIM-2 inhibitor;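 active = inhibition of the VIM-2 beta-lactamase enzyme above about 11% from the earlier first-round screen, limit read from the data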;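 also: 0% = VIM-2 with DMSO and 100% = buffer wells without enzyme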
* marks the source's active call; other numbers are inactive results; ? = inconclusive; · = no result shown. Shown are actives, neighbours in structure and some others; about 2.6% of the full set was active somewhere.

SMILES	Runt-SMMHC FRET	RanGTP-Imp inh	IMP-1 inh-1	VIM-2 inhibitor	Runt-CBFb FRET	IMP-1 inh-2	VIM-2 FRET inh	TEM-1 inh	VIM-2 inh conf
COc1cccc(-c2nn3c(-c4cc(C)[nH]n4)nnc3s2)c1	1.5	2.0	0.2	4.3	-0.8	·	·	·	·
CN1CCc2c(sc(NC(=O)c3cc(Cl)sc3Cl)c2C(N)=O)C1	·	147.1*	0.8	13.5*	·	-0.7	5.6	-3.5	20.6*
Cc1cccc(C)c1OC(=O)CN1C(=O)c2ccccc2C1=O	·	1.7	-0.1	1.6	·	·	·	·	·
CC(=O)c1cccc(Nc2nc3ccccc3n3cnnc23)c1	·	4.4	-2.8	13.5*	·	-1.8	-3.5	-3.3	25.5*
CCc1ccc(Nc2n[n+](-c3ccccc3)c(/C=C/c3ccccc3)s2)cc1	·	-1.1	-1.9	-3.3	·	·	·	·	·
COc1ccc(Cl)cc1NC(=O)CN1CCC(n2nnc3cc(C)ccc32)CC1	1.9	-2.6	-4.4	-5.2	-2.5	·	·	·	·
COc1cc(CNCc2ccccn2)ccc1OCc1cccc(Cl)c1	-8.2	-2.1	-2.4	12.2*	-2.5	-2.8	-23.8	-4.8	29.1*
CC(Oc1cc2oc(=O)c3c(c2cc1Cl)CCC3)C(=O)NCCN1CCOCC1 (stereo not given)	·	-0.3	-3.7	13.4*	·	-2.6	-4.9	-2.5	23.4*
CCOc1ccc(NC(=O)c2cc3c(C)nc4ccccc4c3o2)cc1	5.5	0.3	-2.3	-2.8	0.8	·	·	·	·
O=C(CN1CCN(Cc2ccc(F)cc2Cl)CC1)NCc1ccccc1	·	0.4	-3.4	-3.1	·	·	·	·	·
COc1cccc(OCc2cc(C(=O)N(Cc3ccccc3)CC3CC3)no2)c1	·	-0.5	-2.4	-2.5	·	·	·	·	·
Cc1ccc(-c2nc3ccccc3c(=O)n2CCCn2ccnc2)cc1	-0.2	?	-8.3	1.9	0.1	·	·	·	·
Cc1cc(OCC(=O)NCCCN2CCOCC2)c2c(C)c(C)c(=O)oc2c1	·	0.8	-5.6	26.2*	·	-3.9	3.2	-5.8	36.4*
O=C(CN1CCN(C(=O)c2c(F)cccc2F)CC1)Nc1ccccc1C(F)(F)F	·	6.4	-1.3	0.8	·	·	·	·	·
Cc1c(OCC(=O)NCCCN2CCOCC2)ccc2c3c(c(=O)oc12)CCCC3	·	2.0	-2.0	12.5*	·	-2.8	-5.7	-8.2	21.7*
CN(C)S(=O)(=O)c1cccc(NC(=S)N/N=C/C2CC=CCC2)c1 (stereo not given)	9.5	?	-4.3	70.8*	6.7	-2.7	83.4*	-6.3	76.3*
O=C(COc1ccccc1)NCc1nnc2c3ccccc3c(-c3ccccc3)nn12	-2.3	4.6	1.6	18.4*	-3.1	1.8	5.7	1.0*	38.9*
CC(=O)NCc1nnc2c3ccccc3c(-c3ccccc3)nn12	0.4	2.6	-2.0	21.9*	-0.3	-2.8	-1.0	-3.8	33.3*
CCn1c(-c2nn(-c3ccc(C)cc3)ccc2=O)n[nH]c1=S	14.6	1.2	-2.9	14.2*	8.3	-3.0	33.2*	-7.1	22.2*
CC(/C=N/n1c(COc2ccccc2)n[nH]c1=S)=C\c1ccccc1	-0.4	-2.0	-5.0	-4.2	5.5	·	·	·	·
COc1cc(C2N3CC4(C)CN2CC(C)(C3)C4)ccc1O (stereo not given)	5.6	-0.3	-2.9	-3.5	1.7	·	·	·	·
O=C(NC1CCSc2ccccc21)c1cccc([N+](=O)[O-])c1 (stereo not given)	·	2.4	-4.2	-1.5	·	·	·	·	·
CCOC(=O)c1c(NC(=O)c2ccccc2Cl)sc2c1CCc1ccccc1-2	9.4	1.2	-0.4	0.6	36.5	·	·	·	·
CSc1ccc(C2C(C#N)=C(N)Oc3cc4c(cc32)OCO4)cc1 (stereo not given)	-2.1	?	-1.6	-1.0	1.2	·	·	·	·
Cc1cc2nc(N=C(N)N)nc(C)c2cc1C	2.8	·	-1.6	16.6*	-0.8	-3.9	0.3	-4.8	26.4*
SMILES	Runt-SMMHC FRET	RanGTP-Imp inh	IMP-1 inh-1	VIM-2 inhibitor	Runt-CBFb FRET	IMP-1 inh-2	VIM-2 FRET inh	TEM-1 inh	VIM-2 inh conf
NC(=O)COc1cc2oc(=O)c3c(c2cc1Cl)CCCC3	·	?	-0.2	14.3*	·	-2.6	-2.7	-3.3	19.1*
O=C1c2ccccc2C(=O)c2c(NCCCN(CCO)CCO)cccc21	-2.5	3.3	-3.8	22.1*	0.2	-3.6	-3.2	-13.4	35.7*
CC(=C/c1ccccc1)/C=N/n1c(C)n[nH]c1=S	·	4.7	-1.9	33.0*	·	-2.5	61.5*	-8.0	42.1*
Cc1nc(N)sc1C(=O)Nc1ccccc1	-2.5	3.0	-3.5	-3.5	-0.7	·	·	·	·
O=[N+]([O-])c1cc(CN2CCN(c3cccc(C(F)(F)F)c3)CC2)c2cccnc2c1O	-2.7	-3.2	-4.0	34.9*	3.3	-3.4	1.8	-6.7	14.7*
O=C(/C=C/c1cccs1)Nc1cccc(NC(=O)/C=C/c2cccs2)n1	1.1	3.7	-2.7	-0.5	0.4	·	·	·	·
CCN1CCN(Cc2c(O)ccc3c2O/C(=C\c2ccccc2)C3=O)CC1	88.4*	-1.7	-0.7	30.0*	-64.8	-0.6	3.0	-6.7	43.9*
Cc1nc2cc(-c3ccc(Cl)cc3)nn2c(NCCN(C)C)c1C	0.0	0.4	-2.8	18.6*	1.1	-1.7	-3.5	-7.0	44.4*
S=C(Sc1ccc(Cl)cc1)Sc1ccc(Cl)cc1	0.2	-2.4	-5.7	-5.3	19.4	·	·	·	·
O=[N+]([O-])c1ccc(C23CC4CC(CC(O)(C4)C2)C3)cc1	·	-0.5	-1.4	15.2*	·	-2.8	34.2*	-5.4	22.4*
CC(=C/c1ccccc1)/C=N/n1c(-c2ccncc2)n[nH]c1=S	9.9	-6.0	0.7	16.0*	8.5	-3.7	47.9*	-8.8	28.1*
COc1ccccc1N1CCN(Cc2cc(Br)c(O)c3ncccc23)CC1	-6.9	2.9	-4.5	23.9*	4.0	-3.2	1.8	-6.2	7.0
